Reference: ChEMBL document CHEMBL1141626, “Thiosemicarbazones active against Clostridium difficile” (2008)
Converted amounts (≈) assume the structure as drawn.

Key:
Format in all cases: functional
[1] = test system: Clostridioides difficile; assay: Antimicrobial activity against Clostridium difficile Z1580 after 48 hrs
Procedure, shortened: (§1)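 Anaerobes incubated in an anaerobic cabinet for broth MIC determination. Drug-free incubations of the same organisms served as controls. Value is the minimum inhibitory concentration.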

[2] = test system: Clostridioides difficile; assay: Antimicrobial activity against Clostridium difficile NCTC 11204 after 48 hrs; conditions: NCTC 11204, 48 h; procedure, shortened: as §1
[3] = test system: Staphylococcus epidermidis; assay: Antimicrobial activity against Staphylococcus epidermidis 9 after 24 hrs
Procedure, shortened: (§2)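 MIC by dilution in nutrient broth. Anaerobic organisms were incubated in an anaerobic cabinet. Controls were the same organisms incubated without test compound.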

[4] = test system: Clostridioides difficile; assay: Antimicrobial activity against Clostridium difficile Z1577 after 48 hrs; procedure, shortened: as §1
[5] = test system: Staphylococcus aureus; assay: Antimicrobial activity against methicillin-resistant Staphylococcus aureus E1 after 24 hrs; procedure, shortened: as §2
[6] = test system: Clostridioides difficile; assay: Antimicrobial activity against Clostridium difficile Z1568 after 48 hrs; procedure, shortened: as §1
[7] = test system: Cutibacterium acnes; assay: Antimicrobial activity against Propionibacterium acnes C1 […]; procedure, shortened: as §2
[8] = test system: Staphylococcus aureus; assay: Antimicrobial activity against Staphylococcus aureus H1 after 24 hrs; procedure, shortened: as §2
[9] = test system: Clostridioides difficile; assay: Antimicrobial activity against Clostridium difficile Z162 after 48 hrs; procedure, shortened: as §1
[10] = test system: Clostridioides difficile; assay: Antimicrobial activity against Clostridium difficile Z168 after 48 hrs; procedure, shortened: as §1
[11] = test system: Clostridioides difficile; assay: Antimicrobial activity against Clostridium difficile Z229 after 48 hrs; procedure, shortened: as §1
[12] = test system: Clostridioides difficile; assay: Antimicrobial activity against Clostridium difficile Z169 after 48 hrs; procedure, shortened: as §1
[13] = test system: Clostridioides difficile; assay: Antimicrobial activity against Clostridium difficile Z171 after 48 hrs; procedure, shortened: as §1
[14] = test system: Staphylococcus aureus; assay: Antimicrobial activity against methicillin-sensitive Staphylococcus aureus A3 after 24 hrs; procedure, shortened: as §2
[15] = test system: Cutibacterium acnes; assay: Antimicrobial activity against Propionibacterium acnes NCTC 737 after 48 hrs; conditions: NCTC 737, 48 h; procedure, shortened: as §2
[16] = test system: Clostridioides difficile; assay: Antimicrobial activity against Clostridium difficile Z163 after 48 hrs; procedure, shortened: as §1
[17] = test system: Staphylococcus aureus; assay: Antimicrobial activity against Staphylococcus aureus V1 after 24 hrs; procedure, shortened: as §2
[18] = test system: Staphylococcus aureus; assay: Antimicrobial activity against methicillin-resistant Staphylococcus aureus C3 after 24 hrs; procedure, shortened: as §2
[19] = test system: Clostridioides difficile; assay: Antimicrobial activity against Clostridium difficile Z16 after 48 hrs; procedure, shortened: as §1
[20] = test system: Cutibacterium acnes; assay: Antimicrobial activity against Propionibacterium acnes D1 after 48 hrs; procedure, shortened: as §2
[21] = test system: Cutibacterium acnes; assay: Antimicrobial activity against Propionibacterium acnes C3 after 48 hrs; procedure, shortened: as §2
[22] = test system: Acinetobacter sp.; assay: Antimicrobial activity against Acinetobacter sp.5
[23] = test system: Candida albicans; assay: Antimicrobial activity against Candida albicans 1015391
[24] = test system: Clostridioides difficile; assay: Antimicrobial activity against Clostridium difficile Z150 after 48 hrs; procedure, shortened: as §1
[25] = test system: Staphylococcus aureus; assay: Antimicrobial activity against methicillin-resistant Staphylococcus aureus C1 after 24 hrs; procedure, shortened: as §2
[26] = test system: Clostridioides difficile; assay: Antimicrobial activity against Clostridium difficile Z1578 after 48 hrs; procedure, shortened: as §1
[27] = test system: Staphylococcus aureus; assay: Antimicrobial activity against methicillin-resistant Staphylococcus aureus A1 after 24 hrs; procedure, shortened: as §2
[28] = test system: Candida albicans; assay: Antimicrobial activity against Candida albicans 1012155
[29] = test system: Candida albicans; assay: Antimicrobial activity against Candida albicans 1011377
[30] = test system: Clostridioides difficile; assay: Antimicrobial activity against Clostridium difficile Z170 after 48 hrs; procedure, shortened: as §1
[31] = test system: Candida albicans; assay: Antimicrobial activity against Candida albicans 1013781
[32] = test system: Clostridioides difficile; assay: Antimicrobial activity against Clostridium difficile Z387 after 48 hrs; procedure, shortened: as §1
[33] = test system: Staphylococcus epidermidis; assay: Antimicrobial activity against Staphylococcus epidermidis 3 after 24 hrs; procedure, shortened: as §2
[34] = test system: Clostridioides difficile; assay: Antimicrobial activity against Clostridium difficile Z167 after 48 hrs; procedure, shortened: as §1
[35] = test system: Staphylococcus epidermidis; assay: Antimicrobial activity against Staphylococcus epidermidis RP62A after 24 hrs; procedure, shortened: as §2
[36] = test system: Clostridioides difficile; assay: Antimicrobial activity against Clostridium difficile Z1579 after 48 hrs; procedure, shortened: as §1
[37] = test system: Cutibacterium acnes; assay: Antimicrobial activity against Propionibacterium acnes C5 after 48 hrs; procedure, shortened: as §2
[38] = test system: Clostridioides difficile; assay: Antimicrobial activity against Clostridium difficile Z159 after 48 hrs; procedure, shortened: as §1
[39] = test system: Staphylococcus aureus; assay: Antimicrobial activity against methicillin-resistant Staphylococcus aureus A3 after 24 hrs; procedure, shortened: as §2

SMILES: CCNC(=S)N/N=C/C=C/c1ccc([N+](=O)[O-])o1
- MIC [1]: 1 µg/mL (≈ 3.73 µM)
- MIC [2]: 4 µg/mL (≈ 14.9 µM)
- MIC [3]: 1 µg/mL (≈ 3.73 µM)
- MIC [4]: 0.5 µg/mL (≈ 1.86 µM)
- MIC [5]: 4 µg/mL (≈ 14.9 µM)
- MIC [6]: 1 µg/mL (≈ 3.73 µM)
- MIC [7]: 8 µg/mL (≈ 29.8 µM)
- MIC [8]: 64 µg/mL (≈ 239 µM)
- MIC [9]: 0.125 µg/mL (≈ 0.466 µM)
- MIC [10]: 2 µg/mL (≈ 7.45 µM)
- MIC [11]: 4 µg/mL (≈ 14.9 µM)
- MIC [12]: 2 µg/mL (≈ 7.45 µM)
- MIC [13]: 2 µg/mL (≈ 7.45 µM)
- MIC [14]: 4 µg/mL (≈ 14.9 µM)
- MIC [15]: 4 µg/mL (≈ 14.9 µM)
- MIC [16]: 2 µg/mL (≈ 7.45 µM)
- MIC [17]: 2 µg/mL (≈ 7.45 µM)
- MIC [18]: 4 µg/mL (≈ 14.9 µM)
- MIC [19]: 8 µg/mL (≈ 29.8 µM)
- MIC [20]: 4 µg/mL (≈ 14.9 µM)
- MIC [21]: 2 µg/mL (≈ 7.45 µM)
- MIC [22]: 128 µg/mL (≈ 477 µM)
- MIC [23]: 128 µg/mL (≈ 477 µM)
- MIC [24]: 4 µg/mL (≈ 14.9 µM)
- MIC [25]: 2 µg/mL (≈ 7.45 µM)
- MIC [26]: 1 µg/mL (≈ 3.73 µM)
- MIC [27]: 2 µg/mL (≈ 7.45 µM)
- MIC [28]: 128 µg/mL (≈ 477 µM)
- MIC [29]: 128 µg/mL (≈ 477 µM)
- MIC [30]: 2 µg/mL (≈ 7.45 µM)
- MIC [31]: 128 µg/mL (≈ 477 µM)
- MIC [32]: 16 µg/mL (≈ 59.6 µM)
- MIC [33]: 2 µg/mL (≈ 7.45 µM)
- MIC [34]: 2 µg/mL (≈ 7.45 µM)
- MIC [35]: 4 µg/mL (≈ 14.9 µM)
- MIC [36]: 2 µg/mL (≈ 7.45 µM)
- MIC [37]: 32 µg/mL (≈ 119 µM)
- MIC [38]: 8 µg/mL (≈ 29.8 µM)
- MIC [39]: 4 µg/mL (≈ 14.9 µM)
